Experimental data as given in ChEMBL document CHEMBL1909531, “Mitochondrial respiration inhibitors suppress protein translation and hypoxic signaling via the hyperphosphorylation and inactivation of translation initiation factor eIF2α and elongation factor eEF2” (J Nat Prod, 2011).
Active and inactive are the calls of the source.

Tests used:
[1] = tested on: PC-3; test: Antiproliferative activity against human PC3 cells assessed as cell viability by SRB assay; assay type: functional, cell-based
Procedure, shortened: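 Cells grown in DMEM/F12 with 10% FBS, penicillin and streptomycin; 96-well viability assay, 2-day or 6-day exposure, with medium (5% FBS) and compound renewed after 3 days in the 6-day study. Read by optical density; % inhibition = [1 − (ODtreated/ODcontrol)] × 100 versus medium control.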

[2] = tested on: T47D; test: Reduction in ATP level in human T47D cells after 72 hrs by HPLC-UV analysis; assay type: functional, cell-based
Procedure, shortened: (§1)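 5 × 10^5 cells per well seeded in DMEM/F12 with 10% FBS. After 24 h, half the medium replaced with serum-free DMEM/F12 containing compound. After exposure, cells washed in cold DPBS and extracted with cold 0.4 M perchloric acid, then neutralized with K2CO3. ATP quantified by reversed-phase C18 HPLC-UV using 50 mM potassium phosphate pH 6.0/MeOH at 0.7 mL/min.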

[3] = tested on: T47D; test: Inhibition of cellular respiration in human T47D cells at 0.3 uM in presence of complex 2 substrate succinate; assay type: functional, cell-based
Procedure, shortened: (§2)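 Permeabilized T47D cells, oxygen consumption measured by Clark-type electrode. Complex I respiration started with malate plus pyruvate; succinate added as complex II substrate.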

[4] = target: T1, Hypoxia inducible factors; HIF-1-alpha, HIF-2-alpha (Homo sapiens, UniProt Q16665+Q99814); test: Inhibition of 1, 10-phenanthroline-induced HIF1 activation in human T47D cells after 16 hrs by HRE3-TK-luciferase reporter gene assay; assay type: cell-based
[5] = tested on: MDA-MB-231; test: Reduction in ATP level in human MDA-MB-231 cells after 72 hrs by HPLC-UV analysis; assay type: functional, cell-based; procedure, shortened: as §1
[6] = target: T1, Hypoxia inducible factors; HIF-1-alpha, HIF-2-alpha; test: Inhibition of HIF1-mediated induction of Glut-1 mRNA expression in hypoxia-stimulated human T47D cells at 0.3 to 3 uM after 16 hrs by RT-PCR analysis; assay type: cell-based
[7] = target: T1, Hypoxia inducible factors; HIF-1-alpha, HIF-2-alpha; test: Inhibition of HIF1-mediated induction of cellular VEGF protein in hypoxia-stimulated human T47D cells at 0.3 uM after 16 hrs by ELISA; assay type: cell-based
[8] = tested on: T47D; test: Inhibition of cellular respiration in human T47D cells at 1 uM by oxygen consumption assay; assay type: functional
Procedure, shortened: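 Oxygen consumption of intact T47D cells measured with a Clark-type electrode, in serum-free DMEM/F12 at 30 °C.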

[9] = tested on: T47D; test: Inhibition of cellular respiration in human T47D cells at 0.3 uM by oxygen consumption assay in presence of complex 3 substrate antimycin A; assay type: functional, cell-based
[10] = target: T1, Hypoxia inducible factors; HIF-1-alpha, HIF-2-alpha; test: Inhibition of HIF1-mediated induction of cellular VEGF protein in human T47D cells at 3 uM after 16 hrs by ELISA under normoxic condition; assay type: cell-based
[11] = target: Serine/threonine-protein kinase mTOR (Homo sapiens) (UniProt P42345); test: Inhibition of mTOR-mediated rpS6 phosphorylation on Ser 235/236 in human T47D cells at 1 to 10 uM after 30 mins by Western blotting; assay type: cell-based
[12] = target: T1, Hypoxia inducible factors; HIF-1-alpha, HIF-2-alpha; test: Inhibition of HIF1-mediated induction of Glut-1 mRNA expression in human T47D cells at 3 uM after 16 hrs by RT-PCR analysis under normoxic condition; assay type: cell-based
[13] = target: T1, Hypoxia inducible factors; HIF-1-alpha, HIF-2-alpha; test: Inhibition of hypoxia-induced HIF1 activation in human T47D cells after 16 hrs by HRE3-TK-luciferase reporter gene assay; assay type: cell-based
Procedure, shortened: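 T47D cells carrying the pHRE3-TK-Luc reporter, grown in DMEM/F12 with 10% FBS; HIF-1 induced by hypoxia (1% O2). Activity reported as % inhibition of the induced control, calculated as [1 − (treated/control)] × 100.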

[14] = target: T1, Hypoxia inducible factors; HIF-1-alpha, HIF-2-alpha; test: Inhibition of HIF1-mediated induction of VEGF mRNA expression in human T47D cells at 3 uM after 16 hrs by RT-PCR analysis under normoxic condition; assay type: cell-based
[15] = target: T1, Hypoxia inducible factors; HIF-1-alpha, HIF-2-alpha; test: Inhibition of HIF1-mediated induction of secreted VEGF protein in human T47D cells at 3 uM after 16 hrs by ELISA under normoxic condition; assay type: cell-based
[16] = target: T1, Hypoxia inducible factors; HIF-1-alpha, HIF-2-alpha; test: Inhibition of HIF1-mediated induction of VEGF mRNA expression in hypoxia-stimulated human T47D cells at 0.3 to 3 uM after 16 hrs by RT-PCR analysis; assay type: cell-based
[17] = tested on: T47D; test: Ratio of IC50 for 1, 10-phenanthroline-induced HIF1 activation in human T47D cells to IC50 for hypoxia-induced HIF1 activation in human T47D cells; assay type: cell-based
[18] = tested on: T47D; test: Inhibition of 1, 10-phenanthroline-induced HIF1beta protein accumulation in human T47D cells at 3 uM after 4 hrs by Western blot analysis; assay type: functional, cell-based
[19] = target: Serine/threonine-protein kinase mTOR (Homo sapiens) (UniProt P42345); test: Inhibition of mTOR in human MDA-MB-231 cells assessed as eEF2 hyperphosphorylation on Ser 56 at 1 to 10 uM after 30 mins by Western blotting; assay type: cell-based
Procedure, shortened: (§3)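 Cells seeded at 0.8 × 10^6 per well, exposed 30 min at 37 °C, 5% CO2, in DMEM/F12 with 5% FBS. Lysed in modified RIPA (pH 7.6) with protease and phosphatase inhibitors; 40 µg protein run on 4–20% gels, nitrocellulose transfer. Phospho-specific and total eIF2α/eEF2 primaries at 1:1,000, HRP anti-rabbit at 1:2000, chemiluminescence on film.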

[20] = target: Serine/threonine-protein kinase mTOR (Homo sapiens) (UniProt P42345); test: Inhibition of mTOR in human T47D cells assessed as eEF2 hyperphosphorylation on Ser 56 at 1 to 10 uM after 30 mins by Western blotting; assay type: cell-based; procedure, shortened: as §3
[21] = target: Serine/threonine-protein kinase mTOR (Homo sapiens) (UniProt P42345); test: Inhibition of mTOR-mediated 4E-BP1 phosphorylation on Thr 37/46 in human T47D cells at 1 to 10 uM after 30 mins by Western blotting; assay type: cell-based
[22] = tested on: T47D; test: Antiproliferative activity against human T47D cells assessed as cell viability at 1 uM after 72 hrs by SRB assay; assay type: functional; settings: read-out: Activity
Procedure, shortened: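 T47D cells treated for 72 h in parallel with the HPLC ATP time course; viability measured by sulforhodamine B, in which cells are fixed directly in the wells without aspiration or washing, so loosely attached cells are kept.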

[23] = tested on: T47D; test: Inhibition of cellular respiration in human T47D cells at 0.3 uM by oxygen consumption assay in presence of complex 1 substrate malate and pyruvate; assay type: functional, cell-based; procedure, shortened: as §2
[24] = tested on: MDA-MB-231; test: Reduction in ATP level in human MDA-MB-231 cells at 0.1 to 1 uM after 48 hrs by HPLC-UV analysis; assay type: functional, cell-based
Procedure, shortened: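 Cells seeded at 5 × 10^5 per well in DMEM/F12 with 10% FBS; after 24 h, half the medium was replaced with serum-free medium containing compound. Cells washed with cold DPBS, extracted with cold 0.4 M perchloric acid, neutralized with K2CO3. Nucleotides quantified by C18 HPLC-UV, 50 mM potassium phosphate pH 6.0/MeOH mobile phase, 0.7 mL/min.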

[25] = target: Serine/threonine-protein kinase mTOR (Homo sapiens) (UniProt P42345); test: Inhibition of mTOR-mediated 4E-BP1 phosphorylation on Thr 37/46 in human MDA-MB-231 cells at 1 to 10 uM after 30 mins by Western blotting; assay type: cell-based
[26] = target: Serine/threonine-protein kinase mTOR (Homo sapiens) (UniProt P42345); test: Inhibition of mTOR in human T47D cells assessed as eIF2alpha hyperphosphorylation on Ser 51 at 1 to 10 uM after 30 mins by Western blotting; assay type: cell-based; procedure, shortened: as §3
[27] = tested on: T47D; test: Reduction in ATP level in human T47D cells after 48 hrs by HPLC-UV analysis; assay type: functional, cell-based; procedure, shortened: as §1
[28] = tested on: T47D; test: Inhibition of 1, 10-phenanthroline-induced HIF1alpha protein accumulation in human T47D cells at 3 uM after 4 hrs by Western blot analysis; assay type: functional, cell-based

CC(C)CC(=O)O[C@@H]1CC[C@]2(C)[C@H]3CC[C@]45C[C@]4(CC[C@@H]5[C@@H]4C[C@H]([C@@H]5OC5(C)C)OC4O)[C@]3(C)[C@H](O)C[C@H]2C1(C)C (stereo partly drawn) [SKIMMIAREPIN A]
active: Activity [1] | Activity [2] Dose-dependent effect | Activity [5] Dose-dependent effect | inhibition [6] | inhibition [7] | inhibition [16] | Activity [19] Dose-dependent effect | Activity [20] Dose-dependent effect | inhibition [23] | inhibition [26] Dose-dependent effect | Activity [27]
50%: viability at 1 µM [22]
73%: inhibition at 1 µM [8]
inactive: inhibition [3] | inhibition [9] | inhibition [10] | inhibition [11] | inhibition [12] | inhibition [14] | inhibition [15] | inhibition [18] | inhibition [21] | Activity [24] | inhibition [25] | inhibition [28]
80: Ratio IC50 [17]
0.063 µM: IC50 [13]
> 10 µM: IC50 [4]
